# Assay results from ChEMBL document CHEMBL5649170, “Sustained microglial depletion with CSF1R inhibitor impairs parenchymal plaque development in an Alzheimer's disease model” (Nat Commun, 2019).
# Calls of active or inactive are those of the source. The rule behind the calls is not given here.
# Columns and labels:
# [1] = Drug concentration in wildtype mouse brain at 600 ppm administered as rodent chow starting from 1.5 months and measured after 5 months; assay type: ADME, tissue-based; conditions: route po, time 3.5 months, read-out: Ct
# Method in brief: (§1)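 WT or 5xFAD mice were fed PLX3397 in AIN-76A chow at 600 ppm or 75 ppm from 1.5 to 5 months of age. Terminal brain and plasma drug concentrations were determined at study end.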
# Mus musculus [2] = assay: Antialzheimer activity in 5XFAD mouse assessed as average plaque volume in somatosensory cortex at 75 ppm administered as rodent chow starting from 1.5 months and measured after 5 months by immunolabeling based confocal microscopic analysis (reference value: 871.142 to 1628.317 microm3); assay type: functional; conditions: route po, time 3.5 months, 2555 h
# Method in brief: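 5xFAD mice fed PLX3397 at 75 ppm in AIN-76A chow from 1.5 to 5 months of age; retrosplenial and somatosensory cortex sections stained with Thio-S and immunolabeled for IBA1; confocal imaging, IBA1+ cells and plaques quantified per region; two-tailed independent t-test, n = 4–5 per group, mean ± SEM.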
# [3] = Drug concentration in 5XFAD mouse plasma at 75 ppm administered as rodent chow starting from 1.5 months and measured after 5 months; assay type: ADME, cell-free; conditions: route po, time 3.5 months; method in brief: as §1
# [4] = Effect on Csf1r RPKM gene expression in 5XFAD mouse hippocampus at 1200 ppm administered as rodent chow starting from 1.5 months and measured after 7 months by RNA-Seq analysis (reference value: 33.840 to 41.629 RPKM); assay type: functional; conditions: route po, time 5.5 months, 4015 h
# [5] = molecular target: Calcium/calmodulin-dependent protein kinase type II subunit delta (Homo sapiens, UniProt Q13557); assay: Inhibition of CAMK2D (unknown origin)
# [6] = molecular target: Tyrosine-protein kinase Lyn (Homo sapiens, UniProt P07948); assay: Inhibition of LYN_A (unknown origin)
# [7] = Effect on Hexb gene expression in wild type mouse hippocampus at 1200 ppm administered as rodent chow starting from 1.5 months and measured after 7 months by RNA-Seq analysis (reference value: 42.233 to 43.921 RPKM); assay type: functional; conditions: route po, time 5.5 months, 4015 h
# [8] = Oral bioavailability in male rat at 45 mg/kg administered as single via gavage; assay type: ADME, organism-based; conditions: in vivo
# Mus musculus [9] = assay: Effect on APP processing pathway in wildtype mouse assessed as C99 protein signal intensity in cortex at 1200 ppm administered as rodent starting from 1.5 months and measured after 7 months (reference value: 8.282 to 87.456 %); assay type: functional; conditions: route po, time 5.5 months, 4015 h
# Aurora kinase C = Aurora kinase C (Homo sapiens, UniProt Q9UQB9); assay: Inhibition of AURKC (unknown origin)
# [10] = Effect on Spi1 gene expression in wild type mouse cortex at 1200 ppm administered as rodent chow starting from 1.5 months and measured after 7 months by RNA-Seq analysis (reference value: 1.059 to 1.887 RPKM); assay type: functional; conditions: route po, time 5.5 months, 4015 h
# Angiopoietin-1 receptor = Angiopoietin-1 receptor (Homo sapiens, UniProt Q02763); assay: Inhibition of TEK (unknown origin)
# [11] = molecular target: Glycogen synthase kinase-3 alpha (Homo sapiens, UniProt P49840); assay: Inhibition of GSK3A (unknown origin)
# Mus musculus [12] = assay: Antialzheimer activity in 5XFAD mouse assessed as amyloidbeta40 level in detergent soluble thalamus fraction measured per microgram protein at 1200 ppm administered as rodent chow starting from 1.5 months and measured after 7 months by ELISA (reference value: 0 to 0.047 pg); assay type: functional; conditions: route po, time 5.5 months, 4015 h
# Method in brief: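 PLX5622 at 1200 ppm in chow given to 5xFAD mice from 1.5 months to 4 or 7 months of age; cortex and thalamus homogenized in TPER (detergent-soluble), pellets re-homogenized in 70% formic acid and spun 100,000 g, 1 h, 4 °C (insoluble); protein by Bradford/Lowry; Aβ species measured by Meso Scale electrochemiluminescence immunoassay, normalized to protein; n = 7–8 per group at 7 months.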
# [13] = molecular target: Mitogen-activated protein kinase 3 (Homo sapiens, UniProt P27361); assay: Inhibition of MAPK3 (unknown origin)
# [14] = Prevention of Zfp286 gene downregulation in 5XFAD mouse hippocampus assessed as percent change in Reads Per kilo base per Million mapped reads at 1200 ppm administered as rodent chow starting from 1.5 months and measured after 7 months by RNA-Seq analysis (reference value: 71.833 to 84.581 %); assay type: functional; conditions: route po, time 5.5 months, 4015 h
# [15] = Effect on Spi1 gene expression in 5XFAD mouse thalamus at 1200 ppm administered as rodent chow starting from 1.5 months and measured after 7 months by RNA-Seq analysis (reference value: 2.107 to 3.285 RPKM); assay type: functional; conditions: route po, time 5.5 months, 4015 h
# Mus musculus [16] = assay: Antialzheimer activity in 5XFAD mouse assessed as time spent in closed arm at 1200 ppm administered as rodent chow for 10 to 24 weeks by Elevated plus maze test (reference value: 76.2 to 206.2 sec); assay type: functional; conditions: route po, time 10-24 weeks
# [17] = molecular target: Calcium/calmodulin-dependent protein kinase type IV (Homo sapiens, UniProt Q16566); assay: Inhibition of CAMK4 (unknown origin)
# [18] = molecular target: Tyrosine-protein kinase Fes/Fps (Homo sapiens, UniProt P07332); assay: Inhibition of FES (unknown origin)
# Mus musculus [19] = assay: Prevention of Hgf gene downregulation in 5XFAD mouse hippocampus at 1200 ppm administered as rodent chow starting from 1.5 months and measured after 7 months by Nanostring analysis; assay type: functional, tissue-based; conditions: route po, time 5.5 months
# [20] = Prevention of Dusp5 gene downregulation in 5XFAD mouse hippocampus assessed as percent change in Reads Per kilo base per Million mapped reads at 1200 ppm administered as rodent chow starting from 1.5 months and measured after 7 months by RNA-Seq analysis (reference value: 41.082 to 74.744 %); assay type: functional; conditions: route po, time 5.5 months, 4015 h
# Mus musculus [21] = assay: Prevention of Grn gene upregulation in 5XFAD mouse hippocampus at 1200 ppm administered as rodent chow starting from 1.5 months and measured after 7 months by Nanostring analysis; assay type: functional, tissue-based; conditions: route po, time 5.5 months
# [22] = molecular target: Fibroblast growth factor receptor 2 (Homo sapiens, UniProt P21802); assay: Inhibition of FGFR2 (unknown origin)
# [23] = molecular target: Tyrosine-protein kinase CSK (Homo sapiens, UniProt P41240); assay: Inhibition of CSK (unknown origin)
# [24] = molecular target: Serine/threonine-protein kinase PAK 3 (Homo sapiens, UniProt O75914); assay: Inhibition of PAK3 (unknown origin)
# [25] = Clearance in female rat at 1.13 mg/kg, iv administered as single dose; assay type: ADME, organism-based; conditions: in vivo
# [26] = Drug concentration in 5XFAD mouse plasma at 1200 ppm administered as rodent chow for 10 to 24 weeks; assay type: ADME, cell-free; conditions: po, time 10-24 weeks
# Method in brief: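 WT or 5xFAD mice were started at 1.5 months of age on PLX5622 formulated at 1200 ppm in AIN-76A chow, with control chow as comparison. Feeding ran for 10 or 24 weeks. Terminal plasma and brain drug levels were then measured. Groups were sex-balanced and compared by two-tailed independent t-test.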
# Mus musculus [27] = assay: Antialzheimer activity in 5XFAD mouse assessed as microglial elimination at 1200 ppm administered as rodent chow for 24 weeks relative to control; assay type: functional; conditions: route po
# [28] = Prevention of St8sia5 gene downregulation in 5XFAD mouse hippocampus assessed as percent change in Reads Per kilo base per Million mapped reads at 1200 ppm administered as rodent chow starting from 1.5 months and measured after 7 months by RNA-Seq analysis (reference value: 42.024 to 86.833 %); assay type: functional; conditions: route po, time 5.5 months, 4015 h
# Sequence of Tyrosine-protein kinase Fes/Fps (P07332 whole entry): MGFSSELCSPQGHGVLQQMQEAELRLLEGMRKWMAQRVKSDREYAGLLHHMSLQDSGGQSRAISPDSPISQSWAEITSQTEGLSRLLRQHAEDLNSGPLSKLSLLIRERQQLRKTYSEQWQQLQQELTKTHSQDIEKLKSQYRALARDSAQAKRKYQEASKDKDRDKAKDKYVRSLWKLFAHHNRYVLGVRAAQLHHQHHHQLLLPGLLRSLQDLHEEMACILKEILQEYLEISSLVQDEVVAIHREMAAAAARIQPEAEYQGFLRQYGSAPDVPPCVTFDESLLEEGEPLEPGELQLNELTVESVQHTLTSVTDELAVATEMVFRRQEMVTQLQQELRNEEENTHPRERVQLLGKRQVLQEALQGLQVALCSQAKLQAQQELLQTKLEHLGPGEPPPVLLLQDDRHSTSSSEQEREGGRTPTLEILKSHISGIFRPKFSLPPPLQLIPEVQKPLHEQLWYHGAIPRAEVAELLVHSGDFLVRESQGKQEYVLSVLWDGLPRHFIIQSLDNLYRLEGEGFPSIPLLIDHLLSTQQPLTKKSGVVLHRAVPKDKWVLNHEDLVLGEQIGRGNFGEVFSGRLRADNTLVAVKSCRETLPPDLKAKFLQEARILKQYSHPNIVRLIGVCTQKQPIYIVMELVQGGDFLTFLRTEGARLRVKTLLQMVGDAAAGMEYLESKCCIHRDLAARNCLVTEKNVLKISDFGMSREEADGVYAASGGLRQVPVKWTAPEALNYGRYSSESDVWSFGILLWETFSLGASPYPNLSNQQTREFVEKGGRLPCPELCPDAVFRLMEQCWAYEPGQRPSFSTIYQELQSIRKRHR
# Sequence of Angiopoietin-1 receptor (Q02763 whole entry): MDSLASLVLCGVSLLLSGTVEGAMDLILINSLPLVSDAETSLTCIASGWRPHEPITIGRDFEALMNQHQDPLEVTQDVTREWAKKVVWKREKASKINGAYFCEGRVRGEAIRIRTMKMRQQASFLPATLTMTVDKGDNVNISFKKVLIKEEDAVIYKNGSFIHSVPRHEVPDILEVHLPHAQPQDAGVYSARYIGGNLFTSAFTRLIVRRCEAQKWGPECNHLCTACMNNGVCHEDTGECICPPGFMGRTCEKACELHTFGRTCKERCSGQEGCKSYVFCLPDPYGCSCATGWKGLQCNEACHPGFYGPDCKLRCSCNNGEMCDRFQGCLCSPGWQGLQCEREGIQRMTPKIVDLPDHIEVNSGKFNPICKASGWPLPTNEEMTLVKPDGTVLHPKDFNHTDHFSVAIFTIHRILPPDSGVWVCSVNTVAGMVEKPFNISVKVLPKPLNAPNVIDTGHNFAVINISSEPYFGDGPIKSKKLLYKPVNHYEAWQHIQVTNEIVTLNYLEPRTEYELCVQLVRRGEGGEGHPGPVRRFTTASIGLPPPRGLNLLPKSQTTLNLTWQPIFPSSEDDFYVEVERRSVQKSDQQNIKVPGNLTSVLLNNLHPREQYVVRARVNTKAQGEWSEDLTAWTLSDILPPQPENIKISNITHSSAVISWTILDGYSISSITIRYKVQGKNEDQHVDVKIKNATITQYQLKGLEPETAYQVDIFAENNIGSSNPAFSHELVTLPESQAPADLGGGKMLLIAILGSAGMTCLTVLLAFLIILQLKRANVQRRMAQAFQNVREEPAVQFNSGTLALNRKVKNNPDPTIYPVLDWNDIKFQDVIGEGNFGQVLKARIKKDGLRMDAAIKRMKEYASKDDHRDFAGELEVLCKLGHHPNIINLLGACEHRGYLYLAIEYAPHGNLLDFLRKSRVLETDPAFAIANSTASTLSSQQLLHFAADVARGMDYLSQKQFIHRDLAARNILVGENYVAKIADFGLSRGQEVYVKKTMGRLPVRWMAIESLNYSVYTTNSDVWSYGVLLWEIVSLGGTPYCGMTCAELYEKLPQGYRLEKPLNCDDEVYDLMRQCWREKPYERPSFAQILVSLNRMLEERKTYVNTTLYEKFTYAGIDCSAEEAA
# Sequence of Glycogen synthase kinase-3 alpha (P49840 whole entry): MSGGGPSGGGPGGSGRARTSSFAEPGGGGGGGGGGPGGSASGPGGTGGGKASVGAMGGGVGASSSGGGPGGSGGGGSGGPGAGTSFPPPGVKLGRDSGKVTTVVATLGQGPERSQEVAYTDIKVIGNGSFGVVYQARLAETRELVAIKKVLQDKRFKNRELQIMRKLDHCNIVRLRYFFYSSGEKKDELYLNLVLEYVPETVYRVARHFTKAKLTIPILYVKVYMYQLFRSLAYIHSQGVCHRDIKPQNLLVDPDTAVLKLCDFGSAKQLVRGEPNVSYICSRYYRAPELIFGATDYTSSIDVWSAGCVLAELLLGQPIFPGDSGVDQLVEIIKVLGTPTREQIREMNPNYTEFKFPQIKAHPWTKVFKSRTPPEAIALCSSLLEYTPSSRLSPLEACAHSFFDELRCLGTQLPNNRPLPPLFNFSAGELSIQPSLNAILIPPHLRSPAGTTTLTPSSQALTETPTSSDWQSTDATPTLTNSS
# Sequence of Mitogen-activated protein kinase 3 (P27361 whole entry): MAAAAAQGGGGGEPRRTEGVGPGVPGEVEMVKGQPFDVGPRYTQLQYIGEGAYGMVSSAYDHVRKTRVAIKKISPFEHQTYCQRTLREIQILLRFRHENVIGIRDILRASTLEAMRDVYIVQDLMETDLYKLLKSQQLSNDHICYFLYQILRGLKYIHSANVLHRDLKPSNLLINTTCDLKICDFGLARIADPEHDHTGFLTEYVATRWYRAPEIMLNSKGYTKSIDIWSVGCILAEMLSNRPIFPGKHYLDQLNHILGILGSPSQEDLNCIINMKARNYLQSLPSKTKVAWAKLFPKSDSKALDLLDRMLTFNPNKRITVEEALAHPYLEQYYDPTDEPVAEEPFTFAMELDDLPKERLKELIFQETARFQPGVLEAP
# Sequence of Calcium/calmodulin-dependent protein kinase type IV (Q16566 whole entry): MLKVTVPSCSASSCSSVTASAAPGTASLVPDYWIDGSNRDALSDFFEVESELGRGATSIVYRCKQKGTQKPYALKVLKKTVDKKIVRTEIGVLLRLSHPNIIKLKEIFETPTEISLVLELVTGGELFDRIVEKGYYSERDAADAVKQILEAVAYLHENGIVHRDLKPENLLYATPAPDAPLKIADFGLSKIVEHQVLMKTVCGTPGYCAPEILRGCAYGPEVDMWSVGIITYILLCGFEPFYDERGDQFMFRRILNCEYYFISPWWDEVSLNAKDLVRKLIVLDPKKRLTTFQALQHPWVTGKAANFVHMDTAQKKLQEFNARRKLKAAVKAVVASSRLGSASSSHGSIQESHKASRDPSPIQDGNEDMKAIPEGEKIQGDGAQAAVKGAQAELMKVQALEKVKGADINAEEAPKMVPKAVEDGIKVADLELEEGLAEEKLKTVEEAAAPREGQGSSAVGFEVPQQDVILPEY
# Sequence of Fibroblast growth factor receptor 2 (P21802 whole entry): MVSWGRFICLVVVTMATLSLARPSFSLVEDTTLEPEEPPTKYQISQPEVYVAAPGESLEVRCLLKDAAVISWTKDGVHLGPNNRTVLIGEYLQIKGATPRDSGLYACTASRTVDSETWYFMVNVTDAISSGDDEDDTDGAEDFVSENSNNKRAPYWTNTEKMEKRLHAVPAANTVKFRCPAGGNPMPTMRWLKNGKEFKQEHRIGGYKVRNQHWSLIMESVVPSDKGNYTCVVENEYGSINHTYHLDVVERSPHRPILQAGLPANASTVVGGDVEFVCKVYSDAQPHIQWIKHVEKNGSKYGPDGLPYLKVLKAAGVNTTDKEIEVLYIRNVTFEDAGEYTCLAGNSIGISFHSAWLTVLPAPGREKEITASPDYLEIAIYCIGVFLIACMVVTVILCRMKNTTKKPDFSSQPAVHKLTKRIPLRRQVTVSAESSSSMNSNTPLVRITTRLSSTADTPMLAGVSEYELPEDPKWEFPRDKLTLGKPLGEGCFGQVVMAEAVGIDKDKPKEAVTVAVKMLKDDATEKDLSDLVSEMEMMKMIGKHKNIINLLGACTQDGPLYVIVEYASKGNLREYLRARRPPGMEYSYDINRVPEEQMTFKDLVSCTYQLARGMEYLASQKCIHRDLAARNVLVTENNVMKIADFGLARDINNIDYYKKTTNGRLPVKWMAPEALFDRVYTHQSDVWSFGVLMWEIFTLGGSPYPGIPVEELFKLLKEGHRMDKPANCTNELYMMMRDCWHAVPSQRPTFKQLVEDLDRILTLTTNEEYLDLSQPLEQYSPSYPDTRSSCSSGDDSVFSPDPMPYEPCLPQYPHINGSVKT
# Sequence of Tyrosine-protein kinase CSK (P41240 whole entry): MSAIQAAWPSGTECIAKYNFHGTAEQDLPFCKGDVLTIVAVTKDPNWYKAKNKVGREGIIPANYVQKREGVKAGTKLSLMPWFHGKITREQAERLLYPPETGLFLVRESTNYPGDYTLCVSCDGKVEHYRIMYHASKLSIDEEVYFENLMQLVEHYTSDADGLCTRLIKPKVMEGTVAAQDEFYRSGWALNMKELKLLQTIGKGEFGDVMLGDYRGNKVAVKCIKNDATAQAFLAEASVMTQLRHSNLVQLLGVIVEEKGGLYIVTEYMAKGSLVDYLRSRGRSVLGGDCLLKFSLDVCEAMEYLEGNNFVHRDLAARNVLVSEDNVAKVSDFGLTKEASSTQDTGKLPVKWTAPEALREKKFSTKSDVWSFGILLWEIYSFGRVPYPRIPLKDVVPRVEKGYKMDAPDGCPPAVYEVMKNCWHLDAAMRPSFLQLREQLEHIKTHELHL
# Sequence of Aurora kinase C (Q9UQB9 whole entry): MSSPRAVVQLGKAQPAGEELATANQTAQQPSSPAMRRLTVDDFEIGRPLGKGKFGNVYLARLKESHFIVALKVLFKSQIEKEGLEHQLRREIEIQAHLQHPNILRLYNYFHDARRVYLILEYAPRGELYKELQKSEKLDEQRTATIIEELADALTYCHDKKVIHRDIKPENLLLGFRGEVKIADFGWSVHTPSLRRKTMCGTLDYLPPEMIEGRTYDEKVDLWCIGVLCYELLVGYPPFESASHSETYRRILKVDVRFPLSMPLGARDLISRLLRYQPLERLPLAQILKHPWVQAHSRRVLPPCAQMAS
compound,measurement,setting,value
FC(F)(F)c1ccc(CNc2ccc(Cc3c[nH]c4ncc(Cl)cc34)cn2)cn1 [PEXIDARTINIB],concentration at 2555 h,[1],5 µM
same,Activity,Mus musculus [2],628.64 um3
same,concentration at 2555 h,[3],15 µM
COc1ncc(F)cc1CNc1ccc(Cc2c[nH]c3ncc(C)cc23)c(F)n1 [PLX-5622],Activity,[4],3.234 RPKM
same,IC50,[5],> 1000 nM
same,IC50,[6],> 1000 nM
same,Activity,[7],10.009 RPKM
same,bioavailability,[8],95%
same,Activity,Mus musculus [9],21.073%
same,IC50,Aurora kinase C,1000 nM
same,Activity,[10],0 RPKM
same,IC50,Angiopoietin-1 receptor,> 1000 nM
same,IC50,[11],> 1000 nM
same,Activity,Mus musculus [12],0 pg
same,IC50,[13],> 1000 nM
same,Activity,[14],91.857%
same,Activity,[15],0 RPKM
same,Time,Mus musculus [16],30.9 s
same,IC50,[17],> 1000 nM
same,IC50,[18],> 1000 nM
same,Activity,Mus musculus [19],Active
same,Activity,[20],83.733%
same,Activity,Mus musculus [21],Active
same,IC50,[22],> 1000 nM
same,IC50,[23],> 1000 nM
same,IC50,[24],> 1000 nM
same,clearance,[25],3.7 mL/min/kg
same,concentration,[26],13.5 µM
same,Activity,Mus musculus [27],97%
same,Activity,[28],74.641%
